# In PMC4140444 (Drug Design, Development and Therapy, 2014):
# Legend:
# [1] = tested on: human breast cancer MCF-7 cell line; details: cited from earlier work
# [2] = Cytotoxicity, MTT assay on normal embryonic lung cells; format: cell-based; details: human, MRC-5 normal embryonic lung cells
# How it was run: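 MRC-5 cells grown in DMEM with 10% fetal bovine serum and 100 U/mL penicillin–streptomycin, seeded at 5×10³–2×10⁴ cells/well, then held 24 h at 37°C in 5% CO2. Serial dilutions of test compound added in an equal volume of medium, with doxorubicin (positive) and DMSO (negative) controls, for 48 h. MTT applied for 2–4 h; formazan dissolved in DMSO with sonication; read at 550 nm against a 650 nm reference. IC50 is the concentration giving 50% growth inhibition versus the DMSO control.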
# [3] = biological target: T1, CYP19 (a recombinant human aromatase) (Homo sapiens, UniProt P11511); test: Aromatase inhibition assay; format: biochemical; details: screened at 12.5 μM
# T1 sequence (P11511 1-503): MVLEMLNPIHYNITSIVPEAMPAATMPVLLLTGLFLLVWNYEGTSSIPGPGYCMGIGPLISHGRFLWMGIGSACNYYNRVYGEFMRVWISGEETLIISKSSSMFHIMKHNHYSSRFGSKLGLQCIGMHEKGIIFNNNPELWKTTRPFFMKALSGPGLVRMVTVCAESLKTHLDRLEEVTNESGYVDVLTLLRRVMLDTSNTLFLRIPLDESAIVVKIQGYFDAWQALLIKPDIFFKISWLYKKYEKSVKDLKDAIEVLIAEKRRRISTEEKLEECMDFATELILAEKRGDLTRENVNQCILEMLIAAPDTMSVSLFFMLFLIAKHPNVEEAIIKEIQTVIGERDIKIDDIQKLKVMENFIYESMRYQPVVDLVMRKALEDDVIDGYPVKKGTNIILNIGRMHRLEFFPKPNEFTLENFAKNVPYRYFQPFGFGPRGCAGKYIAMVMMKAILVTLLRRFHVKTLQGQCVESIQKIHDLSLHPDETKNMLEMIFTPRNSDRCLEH
SMILES,Cytotoxic activity against MCF-7 [1],IC50 at 48 h [2],"Aromatase inhibitory activity (IC50 column, activity class) [3]"
"Oc1cccc2cccnc12 [Compound 1, 8-hydroxyquinoline]",substantial cytotoxic activity,6.27 ± 0.58 µM,Inactive ^b
"O=c1[nH]cc([N+](=O)[O-])c(=O)[nH]1 [Compound 2, 5-nitrouracil]",,> 50 µg/mL,Inactive ^b
"O=c1[nH]cc(I)c(=O)[nH]1 [Compound 3, 5-iodouracil]",,> 50 µg/mL,Inactive ^b
COc1cccc2c1C(=O)c1c(O)c3c(c(O)c1C2=O)C[C@@](O)(C(=O)CO)C[C@@H]3O[C@H]1C[C@H](N)[C@H](O)[C@H](C)O1 [Doxorubicin],,> 50 µg/mL,
